Article PMC3042207 (British Journal of Pharmacology, 2011)
Where “and” joins values, the source holds several entries; their conditions need not be identical. Identical values can stand only once.

Assays:
[1] = system: human liver microsomes (HLM); test: Oxidative metabolism of 4-HPR by human liver microsomes; assay type: in vitro ADME; conditions: 4-HPR 0-20 µM, 3 h, HPLC, mean ± SD, n≥3
Summary of the method: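 Termination is with ice-cold acetonitrile, then centrifugation at 10 000× g. The 4′-hydroxy and 4′-oxo metabolites are resolved by reversed-phase HPLC with photodiode-array detection. Vmax is derived from formation rates; mean ± SD, n ≥ 3.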

UGT 1A1 = molecular target: T1, UGT 1A1 (Homo sapiens, UniProt P22309); test: Glucuronidation of 4-HPR by UGT 1A1 supersomes; assay type: in vitro ADME; conditions: UGT 1A1, 1 mg·mL^−1; 4-HPR 0-2000 µM, 3 h
T1 sequence (P22309 26-533): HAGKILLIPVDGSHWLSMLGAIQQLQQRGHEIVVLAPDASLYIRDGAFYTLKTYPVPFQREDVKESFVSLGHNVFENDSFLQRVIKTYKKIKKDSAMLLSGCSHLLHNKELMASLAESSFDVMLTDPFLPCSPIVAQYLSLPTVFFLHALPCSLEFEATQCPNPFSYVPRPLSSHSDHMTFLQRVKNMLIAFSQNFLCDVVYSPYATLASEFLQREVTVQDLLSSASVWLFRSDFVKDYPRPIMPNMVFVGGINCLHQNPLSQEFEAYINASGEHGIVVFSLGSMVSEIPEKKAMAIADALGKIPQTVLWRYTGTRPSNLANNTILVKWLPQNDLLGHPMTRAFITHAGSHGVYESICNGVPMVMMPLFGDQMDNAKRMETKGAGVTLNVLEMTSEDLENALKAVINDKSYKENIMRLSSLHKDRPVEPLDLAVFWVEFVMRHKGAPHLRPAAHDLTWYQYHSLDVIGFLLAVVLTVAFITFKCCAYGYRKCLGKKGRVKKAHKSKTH

UGT 1A3 = molecular target: T2, UGT 1A3 (Homo sapiens, UniProt P35503); test: Glucuronidation of 4-HPR by UGT 1A3 supersomes; assay type: in vitro ADME; conditions: UGT 1A3, 1 mg·mL^−1; 4-HPR 0-2000 µM, 3 h
T2 sequence (P35503 29-534): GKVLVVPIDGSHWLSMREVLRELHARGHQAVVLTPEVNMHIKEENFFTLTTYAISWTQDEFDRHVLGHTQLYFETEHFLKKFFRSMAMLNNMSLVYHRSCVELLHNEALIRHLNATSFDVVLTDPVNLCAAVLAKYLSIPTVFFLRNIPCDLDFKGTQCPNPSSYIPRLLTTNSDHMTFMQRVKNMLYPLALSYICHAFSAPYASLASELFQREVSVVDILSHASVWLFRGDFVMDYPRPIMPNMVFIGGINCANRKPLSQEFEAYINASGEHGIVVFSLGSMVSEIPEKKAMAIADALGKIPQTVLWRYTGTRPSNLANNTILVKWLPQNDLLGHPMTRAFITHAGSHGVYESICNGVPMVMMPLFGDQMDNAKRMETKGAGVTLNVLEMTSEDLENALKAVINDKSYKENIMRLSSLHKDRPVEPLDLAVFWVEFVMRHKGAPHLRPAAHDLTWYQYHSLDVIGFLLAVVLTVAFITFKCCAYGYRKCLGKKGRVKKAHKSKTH

UGT 1A6 = molecular target: T3, UGT 1A6 (Homo sapiens, UniProt P19224); test: Glucuronidation of 4-HPR by UGT 1A6 supersomes; assay type: in vitro ADME; conditions: UGT 1A6, 1 mg·mL^−1; 4-HPR 0-2000 µM, 3 h
T3 sequence (P19224 27-532): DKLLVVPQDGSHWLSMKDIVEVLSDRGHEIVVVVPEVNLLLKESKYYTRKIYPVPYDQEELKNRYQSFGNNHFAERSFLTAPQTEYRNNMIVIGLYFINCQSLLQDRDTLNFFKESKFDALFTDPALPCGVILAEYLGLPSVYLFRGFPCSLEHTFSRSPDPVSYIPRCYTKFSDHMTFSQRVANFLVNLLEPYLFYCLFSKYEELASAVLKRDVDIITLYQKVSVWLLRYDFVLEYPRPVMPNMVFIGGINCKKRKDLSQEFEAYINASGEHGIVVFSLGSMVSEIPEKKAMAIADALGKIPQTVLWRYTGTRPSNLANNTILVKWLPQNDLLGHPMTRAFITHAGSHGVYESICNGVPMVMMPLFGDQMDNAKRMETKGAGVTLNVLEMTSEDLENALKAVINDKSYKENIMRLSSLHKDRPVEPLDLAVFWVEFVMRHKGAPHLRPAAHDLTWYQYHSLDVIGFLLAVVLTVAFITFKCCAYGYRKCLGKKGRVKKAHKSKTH

[2] = Glucuronidation of 4-HPR by human intestinal microsomes; assay type: in vitro ADME; conditions: human, human intestinal microsomes, pH 7.5
Summary of the method: (§1)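 Intestinal or liver microsomes at 1 mg·mL−1 are incubated with 0–2000 µM substrate (13 levels) for 3 h at 37°C. The buffer is 50 mM Tris-HCl, pH 7.5, with alamethicin 25 µg·mL−1, 8 mM MgCl2, 2 mM UDP-glucuronic acid and 0.25% methanol. Reactions are started with enzyme and stopped with ice-cold acetonitrile. The glucuronide is quantified by C18 HPLC, with identity confirmed by β-glucuronidase. Vmax is in peak area units·min−1; mean ± SD of three independent experiments.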

[3] = system: human intestinal microsomes (HIM); test: as above; assay type: in vitro ADME; conditions: HIM, 1 mg·mL^−1; 4-HPR 0-2000 µM, 3 h
Summary of the method: as §1

[4] = Glucuronidation of 4-HPR by human liver microsomes; assay type: in vitro ADME; conditions: human, human liver microsomes, pH 7.5
Summary of the method: as §1

[5] = system: human liver microsomes (HLM); test: Glucuronidation of 4-HPR by human liver microsomes; assay type: in vitro ADME; conditions: HLM, 1 mg·mL^−1; 4-HPR 0-2000 µM, 3 h
Summary of the method: as §1

[6] = system: human liver microsomes (HLM); test: Formation of 4-MPR from 4-HPR by HLM with SAM; assay type: in vitro ADME; conditions: HLM 0.5 mg·mL^−1, 0–100 µM 4-HPR, 0.2 mM SAM, 3 h
individual human CYPs = assay type: in vitro ADME; conditions: CYPs 3A4, 3A5 and 2C8 supersomes
Summary of the method: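 Reactions are stopped with acetonitrile and the 4′-hydroxy metabolite is measured by HPLC. With no authentic standard, Vmax is given in peak area units·min−1. Values are mean ± SD of at least three experiments.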

[7] = mouse model; ref Maurer et al., 2007; cited from earlier work

With CC1=C(/C=C/C(C)=C/C=C/C(C)=C/C(=O)Nc2ccc(O)cc2)C(C)(C)CCC1 [4-HPR, fenretinide] as the molecule, how does the “Vmax, 4′-OH 4-HPR formation” value [1] read?
The value was 28 peak area U·min^−1 and 28 ± 6 peak area U·min^−1.

And the “Vmax, 4′-oxo 4-HPR formation” value [1]?
Its value is 131 peak area U·min^−1 and 131 ± 14 peak area U·min^−1.

What about the “Vmax, 4-HPR glucuronide formation” value (UGT 1A1) of the same molecule?
Its value is 577 ± 34 peak area U·min^−1.

And the “Vmax, 4-HPR glucuronide formation, per pmol UGT” value (from here on “Vmax … per pmol UGT”) (UGT 1A1)?
Its value is 0.62 peak area U·min^−1·pmol^−1 UGT and 0.62 ± 0.04 peak area U·min^−1·pmol^−1 UGT.

And the “Vmax, 4-HPR glucuronide formation” value (UGT 1A3)?
The value was 317 ± 18 peak area U·min^−1.

What about the “Vmax … per pmol UGT” value (UGT 1A3) of the same molecule?
Its value is 2.11 peak area U·min^−1·pmol^−1 UGT and 2.11 ± 0.12 peak area U·min^−1·pmol^−1 UGT.

What about the “Vmax, 4-HPR glucuronide formation” value (UGT 1A6) of the same molecule?
Its value is 124 ± 6 peak area U·min^−1.

And the “Vmax … per pmol UGT” value (UGT 1A6)?
Its value is 0.02 peak area U·min^−1·pmol^−1 UGT and 0.02 ± 0.001 peak area U·min^−1·pmol^−1 UGT.

What about the Km at 3 h [2] of the same molecule?
The Km at 3 h was 1210 ± 202 µM.

And the “Vmax, 4-HPR glucuronide formation” value [3]?
Its value is 418 ± 38 peak area U·min^−1.

What about the Km at 3 h [4] of the same molecule?
The Km at 3 h was 540 ± 69 µM.

And the “Vmax, 4-HPR glucuronide formation” value [5]?
The value was 679 ± 39 peak area U·min^−1.

What about the “Vmax, 4-MPR formation” value ([6]; calculated) of the same molecule?
The value was 823 peak U·min^−1.

What about the Km ([6]; read-out: Km, 4-MPR formation) of the same molecule?
Its Km is 236 µM.

What about the “Vmax, 4′-OH 4-HPR production, range over supersomes expressing individual CYPs” value (individual human CYPs) of the same molecule?
Its value is 115–282 peak area U·min^−1.

What about the “increase of plasma concentrations, lipid matrix vs oil-based capsules” value [7] of the same molecule?
The value was “up to seven-fold”.
